Laboratory results taken from ChEMBL document CHEMBL4715721, “Synthesis and optimization of novel allylated mono-carbonyl analogs of curcumin (MACs) act as potent anti-inflammatory agents against LPS-induced acute lung injury (ALI) in rats” (Eur J Med Chem, 2016).
In brackets after ≈: the same amount, converted by molar mass. Activity calls are given as the source filed them. No cut-off for these calls is given here.

Tests used:
Mus musculus = experiment: Antiinflammatory activity against LPS-induced septic shock C57BL/6 mouse model assessed as proportion of died animals at 10 mg/kg, iv administered daily before LPS administration and monitored for 7 days (reference value: 100%); format: functional; details: time 7 day
Procedure, shortened: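 Male C57BL/6 mice, n = 10 per group, were given the test agent as its hydrochloride salt (10 mg/kg IV) or saline vehicle. LPS (20 mg/kg IP) was injected afterwards. Survival was recorded every 24 h for 7 days after LPS.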

RAW264.7 [1] = experiment: Antiinflammatory activity in mouse RAW264.7 cells assessed as decrease in LPS-induced TNF-alpha secretion at 10 microM incubated for 30 mins followed by LPS stimulation and measured after 24 hrs by ELISA relative to control; format: functional; details: RAW264.7, 24.5 h, time 1470 min
Procedure, shortened: (§1)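 RAW264.7 cells in DMEM with 10% FBS at 37 °C, 5% CO₂; pretreated with 10 μM for 30 min, then LPS 0.5 μg/mL for 24 h. Medium TNF-α and IL-6 measured by ELISA and normalized to total protein of viable cells; percent inhibition, mean ± SD of three experiments.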

Rattus norvegicus [2] = experiment: Antiinflammatory activity against LPS-induced acute lung injury rat model assessed as reduction in total cells in BALF at 10 to 20 mg/kg administered before LPS instillation and measured after 6 hrs; format: functional, organism-based; details: dose 10-20 mg/kg
Procedure, shortened: (§2)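 Rats given intratracheal LPS after pretreatment at 10 or 20 mg/kg; killed 6 h after LPS under anaesthesia; BALF and lung collected. BALF IL-6 and TNF-α measured by ELISA in BALF supernatant; serum IL-6 measured; BALF total cells counted; lung MPO activity and TNF-α immunostaining assessed.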

Rattus norvegicus [3] = experiment: Antiinflammatory activity against LPS-induced acute lung injury rat model assessed as reduction in lung wet/dry ratio at 10 to 20 mg/kg administered before LPS instillation and measured after 6 hrs; format: functional, organism-based; details: dose 10-20 mg/kg
Procedure, shortened: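 Edema index in rats killed 6 h after intratracheal LPS, with pretreatment at 10 or 20 mg/kg: right upper lung lobe excised, blotted and weighed wet, then dried at 65 °C for 48 h and reweighed; wet/dry weight ratio calculated.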

Rattus norvegicus [4] = experiment: Antiinflammatory activity against LPS-induced acute lung injury rat model assessed as reduction in IL-6 level in BALF at 10 to 20 mg/kg administered before LPS instillation and measured after 6 hrs by ELISA; format: functional, organism-based; details: dose 10-20 mg/kg; procedure, shortened: as §2
Rattus norvegicus [5] = experiment: Antiinflammatory activity against LPS-induced acute lung injury rat model assessed as reduction in TNF-alpha level in BALF at 10 to 20 mg/kg administered before LPS instillation and measured after 6 hrs by ELISA; format: functional, organism-based; details: dose 10-20 mg/kg; procedure, shortened: as §2
Rattus norvegicus [6] = experiment: Antiinflammatory activity against LPS-induced acute lung injury rat model assessed as reduction in inflammatory cell infiltration in lungs at 10 to 20 mg/kg administered before LPS instillation and measured after 6 hrs by hematoxylin and eosin staining based microscopic analysis; format: functional, organism-based; details: dose 10-20 mg/kg
Procedure, shortened: (§3)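 Rats pretreated at 10 or 20 mg/kg, then intratracheal LPS; lungs taken 6 h later, fixed in 4% paraformaldehyde, paraffin-embedded, cut at 5 μm, stained with hematoxylin-eosin, and examined by light microscopy for edema, hemorrhage, cell infiltration and epithelial/endothelial damage.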

[7] = Cytotoxicity against human HL7702 cells assessed as cell survival rate at 10 uM incubated for 24 hrs by MTT assay; format: cell-based; details: HL7702 (L02) cells, read-out: Activity
Procedure, shortened: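 HL-7702 human normal hepatic cells exposed to 10 μM compound for 24 h; viability measured by MTT assay and given as survival rate, mean ± SD of three experiments.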

Rattus norvegicus [8] = experiment: Antiinflammatory activity against LPS-induced acute lung injury rat model assessed as reduction in CD-68 stained macrophage numbers in lungs at 10 to 20 mg/kg administered before LPS instillation and measured after 6 hrs by immunohistochemical analysis; format: functional, organism-based; details: dose 10-20 mg/kg
Procedure, shortened: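 Lung sections from rats given intratracheal LPS, pretreated at 10 or 20 mg/kg, killed 6 h after LPS; immunohistochemistry for the macrophage marker CD68, with CD68-positive cells counted.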

BEAS-2B [9] = experiment: Antiinflammatory activity in human BEAS-2B cells assessed as reduction in LPS-induced IL-6 mRNA expression incubated for 30 mins followed by LPS stimulation and measured after 24 hrs by qRT-PCR analysis; format: functional, cell-based; details: dose 10-20 µM, time 1470.0 min
Procedure, shortened: (§4)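 Beas-2B cells seeded at 7.0×10^5/plate overnight at 37 °C, 5% CO₂; pretreated with 10 μM for 30 min, then LPS 1 μg/mL for 24 h. Total RNA extracted with TRIZOL; two-step SYBR Green RT-qPCR. Expressed as percent of LPS control; mean ± SEM of three independent experiments.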

RAW264.7 [10] = experiment: Antiinflammatory activity in mouse RAW264.7 cells assessed as decrease in LPS-induced IL-6 secretion incubated for 30 mins followed by LPS stimulation and measured after 24 hrs by ELISA; format: functional, cell-based; details: dose 1-10 µM, time 1470.0 min
Procedure, shortened: (§5)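 RAW264.7 cells seeded at 4.0×10^5/plate overnight; pretreated at 1, 2.5, 5 or 10 μM for 30 min, then with or without LPS 0.5 μg/mL for 24 h. Medium IL-6 and TNF-α measured by ELISA and normalized to total protein; percent of LPS control, mean ± SEM of three independent experiments.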

Rattus norvegicus [11] = experiment: Antiinflammatory activity against LPS-induced acute lung injury rat model assessed as reduction in lung edema at 10 to 20 mg/kg administered before LPS instillation and measured after 6 hrs by hematoxylin and eosin staining based microscopic analysis; format: functional, organism-based; details: dose 10-20 mg/kg; procedure, shortened: as §3
Rattus norvegicus [12] = experiment: Antiinflammatory activity against LPS-induced acute lung injury rat model assessed as reduction in TNFalpha expression in lung tissue at 10 to 20 mg/kg administered before LPS instillation and measured after 6 hrs by immunohistochemical analysis; format: functional, organism-based; details: dose 10-20 mg/kg; procedure, shortened: as §2
Rattus norvegicus [13] = experiment: Antiinflammatory activity against LPS-induced acute lung injury rat model assessed as reduction in total protein content in BALF at 10 to 20 mg/kg administered before LPS instillation and measured after 6 hrs by BCA protein assay; format: functional, organism-based; details: dose 10-20 mg/kg
Procedure, shortened: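 Left lung lavaged with saline (3 × 1.5 mL) 6 h after intratracheal LPS in rats pretreated at 10 or 20 mg/kg; lavage spun at 1000 rpm for 10 min; supernatant protein measured by BCA assay.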

[14] = Octanol-water partition coefficient, logP of compound; format: physicochemical
RAW264.7 [15] = experiment: Antiinflammatory activity in mouse RAW264.7 cells assessed as decrease in LPS-induced IL-6 secretion at 10 microM incubated for 30 mins followed by LPS stimulation and measured after 24 hrs by ELISA relative to control; format: functional; details: RAW264.7, 24.5 h, time 1470 min; procedure, shortened: as §1
[16] = Chemical stability of compound in PBS buffer containing 5% DMSO at pH 7.4 measured every 5 mins for 25 mins by UV-Vis absorption spectral analysis; format: physicochemical; details: pH 7.4, 25 min
Procedure, shortened: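 Compound diluted from 1 mM stock in phosphate buffer pH 7.4 containing 5% DMSO; UV-visible spectra recorded from 250 to 600 nm at 25 °C in a 1 cm quartz cuvette, every 5 min for 25 min.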

RAW264.7 [17] = experiment: Antiinflammatory activity in mouse RAW264.7 cells assessed as decrease in LPS-induced TNF-alpha secretion incubated for 30 mins followed by LPS stimulation and measured after 24 hrs by ELISA; format: functional, cell-based; details: dose 1-10 µM, time 1470.0 min; procedure, shortened: as §5
Rattus norvegicus [18] = experiment: Antiinflammatory activity against LPS-induced acute lung injury rat model assessed as reduction in destruction of epithelial and endothelial cell structure in lungs at 10 to 20 mg/kg administered before LPS instillation and measured after 6 hrs by hematoxylin and eosin staining based microscopic analysis; format: functional, organism-based; details: dose 10-20 mg/kg; procedure, shortened: as §3
BEAS-2B [19] = experiment: Antiinflammatory activity in human BEAS-2B cells assessed as reduction in LPS-induced VCAM-1 mRNA expression incubated for 30 mins followed by LPS stimulation and measured after 24 hrs by qRT-PCR analysis; format: functional, cell-based; details: dose 10-20 µM, time 1470.0 min; procedure, shortened: as §4
Rattus norvegicus [20] = experiment: Antiinflammatory activity against LPS-induced acute lung injury rat model assessed as decrease in neutrophil infiltration in lungs by measuring decrease in MPO activity at 10 to 20 mg/kg administered before LPS instillation and measured after 6 hrs; format: functional, organism-based; details: dose 10-20 mg/kg; procedure, shortened: as §2
[21] = Aqueous kinetic solubility of compound at pH 7.4; format: physicochemical; details: read-out: Kinetic_solubility
BEAS-2B [22] = experiment: Antiinflammatory activity in human BEAS-2B cells assessed as reduction in LPS-induced TNFalpha mRNA expression incubated for 30 mins followed by LPS stimulation and measured after 24 hrs by qRT-PCR analysis; format: functional, cell-based; details: dose 10-20 µM, time 1470.0 min; procedure, shortened: as §4
BEAS-2B [23] = experiment: Antiinflammatory activity in human BEAS-2B cells assessed as reduction in LPS-induced IL-1beta mRNA expression incubated for 30 mins followed by LPS stimulation and measured after 24 hrs by qRT-PCR analysis; format: functional, cell-based; details: dose 10-20 µM, time 1470.0 min; procedure, shortened: as §4
Rattus norvegicus [24] = experiment: Antiinflammatory activity against LPS-induced acute lung injury rat model assessed as reduction in alveolar hemorrhage in lungs at 10 to 20 mg/kg administered before LPS instillation and measured after 6 hrs by hematoxylin and eosin staining based microscopic analysis; format: functional, organism-based; details: dose 10-20 mg/kg; procedure, shortened: as §3
Rattus norvegicus [25] = experiment: Antiinflammatory activity against LPS-induced acute lung injury rat model assessed as reduction in IL-6 level in serum at 10 to 20 mg/kg administered before LPS instillation and measured after 6 hrs by ELISA; format: functional, organism-based; details: dose 10-20 mg/kg; procedure, shortened: as §2

For `C=CCc1cc(/C=C2\CN(C3CC3)C/C(=C\c3ccc(N4CCN(C)CC4)cc3)C2=O)ccc1O`, the Activity (Mus musculus) was 50%, the inhibition at 10 µM (RAW264.7 [1]) was 43.8% and the Activity (Rattus norvegicus [2]) was “Active”. The Activity (Rattus norvegicus [3]) was “Active”, the Activity (Rattus norvegicus [4]) was “Active” and the Activity (Rattus norvegicus [5]) was “Active”. For the same compound, the Activity (Rattus norvegicus [6]) was “Active”, the viability at 24 h, 10 µM [7] was 90.3% and the Activity (Rattus norvegicus [8]) was “Active”. For the same compound, the Activity (BEAS-2B [9]) was “Dose-dependent effect”, the inhibition (RAW264.7 [10]) was “Dose-dependent effect” and the Activity (Rattus norvegicus [11]) was “Active”. For the same compound, the Activity (Rattus norvegicus [12]) was “Active”, the Activity (Rattus norvegicus [13]) was “Active” and the logP [14] was 3.48. The inhibition at 10 µM (RAW264.7 [15]) was 83.3%, the Stabilty [16] was “Stable” and the inhibition (RAW264.7 [17]) was “Dose-dependent effect”. For the same compound, the Activity (Rattus norvegicus [18]) was “Active”, the Activity (BEAS-2B [19]) was “Dose-dependent effect” and the Activity (Rattus norvegicus [20]) was “Active”. The solubility kinetic [21] was 22.5 mg/mL (≈ 47.9 mM), the Activity (BEAS-2B [22]) was “Dose-dependent effect” and the Activity (BEAS-2B [23]) was “Dose-dependent effect”. For the same compound, the Activity (Rattus norvegicus [24]) was “Active” and the Activity (Rattus norvegicus [25]) was “Active”.
